According to ChEMBL document CHEMBL4513216, “Probing the Open Global Health Chemical Diversity Library for Multistage-Active Starting Points for Next-Generation Antimalarials” (ACS Infect Dis, 2020):

Test: Toxicity liver stage against HepG2, at 10uM
Type: cell-based
Parameters: test concentration 10 uM, cell line HepG2-A16-CD81EGFP
Conditions: human, HepG2-A16-CD81EGFP cells; read-out: INHIBITION
Outline: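 Uninfected HepG2-A16-CD81EGFP cells, 3 × 10^3 per well, 1536-well, plated on prespotted compound at 10 μM final, parasite-free screening media added to match infected plates; puromycin 10 μM positive, DMSO 0.5% negative; run in parallel with 48 h PbLuc assay at 37 °C, 5% CO2; viability by CellTiter-Glo luminescence, normalized to controls.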

Point of comparison: Cc1nc(CC(C)C)sc1C(=O)N1CCC(C2(C)OCCO2)CC1, cytotoxicity at 10 µM 4.21%. Against it:
- c1cc(-c2nnc([C@H]3CCN(C4CCCCC4)C3)o2)ccn1 — lower, -102%
- CCCS(=O)(=O)N1Cc2c(ncn2Cc2ccccc2)C[C@H]1C(=O)OC — lower, 0.434%
- O[C@H]1CC[C@@H](Cc2cc(-c3ccccn3)on2)O[C@@H]1CNCC1CC1 — lower, -4.05%
- Cc1nn(-c2ccccc2Cl)c(C)c1CCC(=O)NCCS(C)(=O)=O — lower, 2.78%
- O=S1(=O)c2ccccc2C(O)CN1CCO (centres undefined) — lower, 2.37%
- Cc1nnc(C2CCN(C(=O)c3ccc4[nH]ccc4c3)CC2)s1 — higher, 15%
- Fc1ccc2c(c1)C1(CCNCC1)CC2OCC1CC1 (centres undefined) — higher, 4.92%
- O=C1CC2(CCN(c3nncs3)C2)CN1c1cccc(F)c1 (centres undefined) — lower, -3.36%
- Cn1cccc1C(=O)NCc1cnc2n1CCN(C(N)=O)CC2 — lower, 0.312%
- O=C(c1ccoc1)N1CCO[C@]2(CCC[C@@H]2COCc2ccncc2)C1 — lower, 0.341%
- COCC(=O)N1CCN(C)c2ncccc2C1 — lower, -3.1%
- Cc1ncoc1C(=O)N1C[C@@H]2COC[C@]2(c2nnc(C3CC3)o2)C1 — lower, -2.08%
- O=C(c1cccs1)N1CCC2(CC1)CC(Oc1ccccc1)CO2 (centres undefined) — higher, 15.4%
- N#Cc1ccc(OC[C@]23COC[C@H]2CN(Cc2ccoc2)C3)nc1 — lower, -0.762%
- Cc1nc(N2CCCC2)nc2c1CCN(C(=O)NC1CCCC1)CC2 — lower, 3.8%
- Cc1cccn2c(=O)cc(OC(=O)c3ccc(OC(C)C)cc3)nc12 — higher, 10%
- CCOc1cc(-c2cc(=O)n3c(n2)CCCCC3)ccc1O — lower, 1.32%
- Cc1noc(C)c1CN1CCOC2(CCCN(c3nccs3)C2)C1 (centres undefined) — lower, 2.39%
- Cc1c(Cl)c(C(=O)NCc2ccc(F)cc2)nn1C — lower, -2.26%
- CCc1cc(=O)n(CC(=O)NCC2CCCO2)c(-c2cccc(F)c2)n1 (centres undefined) — lower, -1.61%
- CC(Cn1cccn1)NC(=O)c1cc(C2CC2)nc2c1cnn2C (centres undefined) — lower, 0.351%
- Cc1ncc(C(=O)N2CCOC(C(=O)N3CCCCC3)C2)c(C)n1 (centres undefined) — lower, 1.14%
- Cc1nc(O)cc([C@@H]2CN(S(=O)(=O)N(C)C)C[C@H]2c2ccccc2F)n1 — higher, 5.8%
- COc1ccc(OCCc2cc(C3CNCCO3)nn2C)cc1 (centres undefined) — higher, 7.13%
- Cc1cc(NCCNS(=O)(=O)c2cn(C)nc2C)c2ccccc2n1 — lower, 1.78%
- CN1CCCC1c1ccnc(-c2ccccn2)n1 (centres undefined) — lower, -5.26%
- CC(C)(C)OC(=O)N1CCN(c2ccc(F)cc2)CC1C(=O)O (centres undefined) — lower, -1.73%
- CN(C)C(=O)C1(C)CN(Cc2cn(C)c3ccc(F)cc23)CCO1 (centres undefined) — higher, 4.57%
- CNC(=O)CN1CCOC(c2cccc(N)n2)C1 (centres undefined) — lower, -5.22%
- Cc1noc(C)c1-c1ccc(C2CCCN2C(=O)c2cccnc2)nc1 (centres undefined) — higher, 4.7%
- CNC(=O)c1ccc(C2CN(C(=O)c3scnc3C)CCO2)nc1 (centres undefined) — higher, 19.7%
- Cc1ccc2cc(CNCCCN3CCOCC3)c(=O)[nH]c2c1C — lower, -10.1%
- Cc1cc(C)c2ncc(C#N)c(NC3CCN(CC(N)=O)CC3)c2c1 — lower, -4.38%
- CC(C)(CNc1ccccc1S(=O)(=O)C(F)F)N1CCOCC1 — higher, 12.2%
- COCCN1CC(C(=O)NCc2ccc(C)s2)CC1=O (centres undefined) — higher, 5.27%
- CCCN(Cc1cnn(C)c1)S(=O)(=O)c1cc(C)cc(F)c1 — higher, 16.2%
- CN(C)c1ncccc1CNCc1cccc(O)c1 — higher, 5.05%
- CC(O)c1cnn(-c2ccccc2)c1 (centres undefined) — lower, -1.55%
- O=C(CN1CCCS1(=O)=O)Nc1ccc(OC2CCCC2)cc1 — lower, -7.31%
- CCCC(=O)NC(Cc1ccc(C)cc1)c1ccccn1 (centres undefined) — lower, -2.25%
- Cc1ccc(-c2nc(C(=O)N(C)CC(=O)N3CCCC3)cs2)c(C)c1 — lower, -2.28%
- CN(Cc1nc(C(C)(C)C)no1)C1CCS(=O)(=O)C1 (centres undefined) — higher, 15.2%
- CCOC(=O)c1ccc(CNC(=O)c2ccc(C)nc2)o1 — higher, 10.6%
- Cn1c(C2CC2)nc2cc(NC(=O)C3CCOC3)ccc21 (centres undefined) — lower, 3.09%
- CCCn1cc(NC(=O)c2ccc(S(C)(=O)=O)cc2)ccc1=O — lower, -13.1%
- Cc1ccc(C(N)=O)cc1NCCOc1cccc(C#N)c1 — lower, 2.87%
- O=C1CC2(CCCC2)C(=O)N1CC(O)COCc1ccccc1F (centres undefined) — lower, 0.927%
- CC(C)(CC(=O)Nc1cccc(Oc2ccccn2)c1)C(=O)O — lower, -17.6%
- CC(C)C1CN(S(=O)(=O)c2ccc(C#N)cc2)CCS1 (centres undefined) — higher, 6.88%
- CCOCc1nnc(NCc2ccsc2)o1 — lower, -0.432%
- CN1C(=O)CCc2cc(NC(=O)C3CC(=O)N(CC4CC4)C3)ccc21 (centres undefined) — lower, -12.2%
- Cc1noc(-c2ccnc(N3CCCN(C4CCOCC4)CC3)c2)n1 — lower, -2.85%
- Cn1ccc(NC2CCN(C3CC3)C2=O)n1 (centres undefined) — higher, 7.31%
- Cc1ncsc1CNC(=O)CCN1CCN(c2ccccn2)CC1 — lower, 2.31%
- COc1cccc2c1N(S(=O)(=O)c1cc(C(=O)O)cs1)CCC2 — lower, -1.95%
- CC1CN(C)CCN1Cc1cccc(C(=O)NCc2ccco2)c1 (centres undefined) — lower, 3.33%
- Cc1nc(-c2cccc(C(=O)N(C)CC(C)O)c2)cs1 (centres undefined) — lower, 2.68%
- NC(=O)C1CCN(CCCNC(=O)Nc2nncs2)CC1 — lower, -0.165%
- COCCCOc1ccc(C(=O)N(Cc2cnn(C)c2)C(C)C)cn1 — lower, 2.1%
- O=C(c1ccc[nH]1)N1CCc2nnc(Cn3cccc3)n2CC1 — lower, 3.46%
- COc1ccccc1C(=O)N1CCOC2(CCCN(C(C)=O)C2)C1 (centres undefined) — lower, -72.9%
- O=C1CC2(CCN(Cc3ncc[nH]3)CC2)CN1Cc1cc(F)cc(F)c1 — lower, -5.53%
- Cc1ccc([C@@H]2CN(C(=O)c3ccon3)C[C@H]2NC(=O)C2CC2)cc1 — lower, 1.08%
- CCCc1cc(C(=O)N2CCC3(CC2)CN(CCN(C)C)C(=O)O3)no1 — higher, 14.1%
- COCCC(=O)N(C)CCC1=CCN(C)CC1 — lower, -6.93%
- CCCc1cc(N2CCC(NCC3(O)CCN(C)CC3)CC2)nc(C)n1 — lower, -16.1%
- CC(C)c1nccn1C(C)C(=O)N1CCN(c2cnccn2)CC1 (centres undefined) — lower, -12.5%
- CC(C)c1cc(C(=O)N2CCCN(CCCc3ccccc3)CC2)[nH]n1 — lower, 0.271%
- CCN(Cc1cnn(C)c1)C[C@H]1CC[C@@H](Cc2ccc(CO)cc2)O1 — higher, 5.95%
- CN(C)c1ccc(C(=O)N2Cc3cnc(C(C)(C)C)nc3C2)cc1 — lower, -5.51%
- CN1CC2(CCN(C(=O)c3ccc(-n4cnnc4)cc3Cl)CC2)OC1=O — lower, 4.03%
- Cn1c(CCNC(=O)CC[C@@H]2CCCN3CCCC[C@H]23)n[nH]c1=O — lower, 4.13%
- CN1CC2(CCN(C(=O)c3ccc4nonc4c3)CC2)CC1=O — lower, 0.873%
- CCCN(CCc1ccccc1)C(=O)c1ccccc1NCC(=O)O — higher, 7.38%
- CCn1cnnc1CCNC(=O)C1COc2ccc(OC)cc2C1 (centres undefined) — lower, -1.31%
- CC(C)c1nc(CCN(C)C(=O)C2COc3ccccc3C2)no1 (centres undefined) — higher, 4.31%
- CC(NC(=O)c1ccoc1)c1ccc2c(c1)CCC(=O)N2 (centres undefined) — lower, -1.36%
- Cc1cnn(C2CCCN(C(=O)c3cc4nc(C)ccc4o3)C2)c1 (centres undefined) — lower, 2.22%
- O=C1C(NCc2nnc3n2CCCC3)CCN1c1ccccc1F (centres undefined) — lower, -4.92%
- O=C(NCc1nn(-c2ccccc2)c2c1CCC2)NC1CCOCC1 — lower, -8.72%
- Cc1oncc1C(=O)NCc1ccnc(OCC(F)(F)F)c1 — lower, -3.39%
- CN1CCC/C1=N\S(=O)(=O)c1ccc(NC(=O)Cc2cccs2)cc1 — lower, -10.6%
- CNS(=O)(=O)c1ccc(CNC(=O)c2c(C)oc(C)c2C)cc1 — lower, -17.1%
- O=C(CCc1ccncc1)NCc1csc(Br)c1 — lower, -15.5%
- CCc1noc(CNC2CCCN(Cc3noc(C4CC4)n3)C2)n1 (centres undefined) — lower, -25.6%
- COc1c(CNCC(O)c2ccc(C)cc2)c(C(C)C)nn1C (centres undefined) — lower, -10.6%
- Cc1ncsc1C(=O)N(Cc1cccnc1)C1CC1 — lower, -4.84%
- CC(C)(CNC(=O)CCOc1cccc(F)c1)C(N)=O — lower, -0.704%
- Cc1cnn(CCCNC(=O)N2CCCCC(N3CCCC3)C2)c1 (centres undefined) — lower, -5.97%
- c1cnc(-c2nc(CNCCn3cccn3)cs2)nc1 — lower, -10.3%
- CC(C(=O)NCCOc1cccc(Cl)c1)n1cncn1 (centres undefined) — lower, -3.53%
- COc1ccccc1-c1noc(CN2CCCC2Cn2cccn2)n1 (centres undefined) — lower, -8.95%
- COc1ccc(CC(=O)N2CCCC(n3cc(C)cn3)C2)cc1F (centres undefined) — lower, 1.88%
- Cc1nc[nH]c1CN(Cc1ccccc1F)C1CC(C)(C)NC(C)(C)C1 — lower, -3.41%
- c1cncc(OC[C@]23COC[C@H]2CN(Cc2nccs2)C3)c1 — lower, -1.43%
- O=C1CCC2(CCCN(C(=O)c3ccccn3)CC2)N1 (centres undefined) — lower, -2.51%
- COCC(=O)N1CCC2(CC1)CC(COC)N(c1ncccn1)C2 (centres undefined) — higher, 6.85%
- O=C(CC1CC1)N[C@@H]1CN(Cc2ccc(F)cc2)C[C@@H]2CCCO[C@@H]21 — higher, 14.9%
- Cc1occc1C(=O)N1C[C@@H]2[C@@H](C1)OCC(=O)N2Cc1cccnc1 — lower, 0.661%
- Cc1cc(C(=O)N2CCC3(CCN3Cc3ccc(F)cc3)C2)no1 (centres undefined) — higher, 4.29%
- CN(C)C(=O)c1nn(C)c2c1CN(Cc1cccs1)C2 — higher, 4.9%
- O=C1C[C@H]2[C@@H](CCN2C(=O)Cc2ccccc2)N1Cc1cccnc1 — lower, -3.86%
- CC(NCc1c(C(C)C)nn(C)c1N(C)C)C(=O)NC1CCCC1 (centres undefined) — lower, 0.966%
- Cc1ccc(CN2C[C@@H]3CCN(Cc4cccnc4)C(=O)[C@H]3C2)s1 — lower, 0.434%
- CN(C)C(=O)CC1CC2(CCN(Cc3ccoc3)CC2)c2ccccc21 (centres undefined) — lower, -10.1%
- O=C([C@H]1CCCO1)N1CCOC2(CCCN(c3ncccc3F)C2)C1 (some centres undefined) — lower, 1.73%
- Cc1ccc(CN2C[C@@H]3COC[C@@H](NS(C)(=O)=O)[C@@H]3C2)o1 — lower, -8.52%
- O=C(c1ccsc1)N1C[C@H]2CCC[C@@]2(COCc2cccnc2)C1 — lower, -2.86%
